Reference: publication PMC6534466 (European journal of pharmacology, 2019)
Like-named read-outs stand apart in the source and are kept apart here.

Tests used:
Jurkat cells = experiment: Jurkat cell proliferation; assay type: cell-based, human; conditions: 72 h; for Cell proliferation inhibition: Jurkat cells, relative to DMSO
How it was run: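 Jurkat cells (T-lymphoblastic leukaemia, endogenous CB2) at passage 4–12 were grown in RPMI 1640 with 10% FBS and 1% antibiotic-antimycotic at 37°C and 5% CO2. Cells were plated at 10^5 cells/ml and given test compound in RPMI (DMSO vehicle) for 70 h. CellTiter 96 AQueous One was then added for 2 h and A490 read. Percent inhibition was taken relative to DMSO. Triplicate; mean ± S.E.M.; one-way ANOVA with Tukey.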

[1] = tested on: ERK1/2 phosphorylation (cannabinoid CB2 receptor-induced); experiment: ERK1/2 phosphorylation immunoblot in CB2-transfected HEK293 cells; assay type: cell-based; conditions: 1.0 μM compound, 5 min; for ERK1/2 phosphorylation in the presence of PTX: 10 ng/ml PTX pretreatment 16 h; for ERK1/2 phosphorylation, fold increase above vehicle: without PTX
How it was run: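 HEK293 cells were transfected with CB2 DNA by Lipofectamine 2000, then pretreated 24 h later in DMEM with or without 10 ng/ml pertussis toxin for 16 h. They were exposed 5 min at 37°C to 1.0 µM test compound; vehicle was DMSO on CB2-transfected cells. Lysates were immunoblotted for phospho-p44/42 and phospho-MEK with chemiluminescent detection. Statistics: one-way ANOVA with Tukey test.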

cannabinoid CB2 receptor [2] = molecular target: T1, cannabinoid CB2 receptor (Homo sapiens, UniProt P34972); conditions: read-out: EC50, cAMP accumulation screen; prior screen; ref Ogawa et al., 2017; cited from earlier work
T1 sequence (P34972 whole entry): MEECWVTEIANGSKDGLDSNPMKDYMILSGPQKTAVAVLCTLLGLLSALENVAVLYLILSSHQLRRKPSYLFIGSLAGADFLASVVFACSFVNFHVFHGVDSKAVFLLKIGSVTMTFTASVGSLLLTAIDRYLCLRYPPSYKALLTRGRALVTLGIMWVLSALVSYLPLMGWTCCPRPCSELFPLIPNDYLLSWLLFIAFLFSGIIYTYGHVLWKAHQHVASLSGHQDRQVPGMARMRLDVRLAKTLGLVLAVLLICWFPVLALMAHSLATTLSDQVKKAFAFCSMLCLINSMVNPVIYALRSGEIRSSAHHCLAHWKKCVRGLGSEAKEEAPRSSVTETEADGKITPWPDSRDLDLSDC

cannabinoid CB2 receptor [3] = molecular target: T1, cannabinoid CB2 receptor; experiment: [35S]GTPγS binding stimulation; assay type: biochemical
cannabinoid CB2 receptor [4] = molecular target: T1, cannabinoid CB2 receptor; experiment: Radioligand competition binding with [3H]CP55,940, CB2
cannabinoid CB1 receptor = cannabinoid CB1 receptor (Homo sapiens, UniProt P21554); conditions: read-out: Ki, cannabinoid CB1 receptor, ref Huffman et al., cited from earlier work
cannabinoid CB1 receptor, sequence (P21554 whole entry): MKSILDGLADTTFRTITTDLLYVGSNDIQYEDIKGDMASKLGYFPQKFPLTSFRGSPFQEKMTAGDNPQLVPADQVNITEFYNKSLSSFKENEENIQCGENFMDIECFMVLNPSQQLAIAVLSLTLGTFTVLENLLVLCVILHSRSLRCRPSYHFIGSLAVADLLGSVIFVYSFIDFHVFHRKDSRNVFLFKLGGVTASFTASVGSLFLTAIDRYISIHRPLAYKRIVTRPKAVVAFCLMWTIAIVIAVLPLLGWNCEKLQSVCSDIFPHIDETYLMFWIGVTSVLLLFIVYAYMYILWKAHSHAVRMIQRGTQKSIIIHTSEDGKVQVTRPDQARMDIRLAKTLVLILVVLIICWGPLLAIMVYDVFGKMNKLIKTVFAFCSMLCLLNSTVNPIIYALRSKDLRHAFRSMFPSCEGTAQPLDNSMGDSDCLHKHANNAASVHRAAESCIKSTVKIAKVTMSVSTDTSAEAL

cannabinoid CB2 receptor [5] = molecular target: T1, cannabinoid CB2 receptor; conditions: read-out: Ki, cannabinoid CB2 receptor, ref Huffman et al., cited from earlier work
[6] = Homo sapiens, Jurkat, read-out: Cell proliferation inhibition

Compound | ERK1/2 phosphorylation in the presence of PTX [1] | ERK1/2 phosphorylation, fold increase above vehicle [1] | EC50 (cannabinoid CB2 receptor [2]) | EC50 (cannabinoid CB2 receptor [3]) | Ki (cannabinoid CB2 receptor [4]) | other results
CCOC(=O)c1ccccc1NC(=O)CN(c1cccc(C)c1C)S(=O)(=O)c1ccccc1 [ABK5, ethyl 2-(2-(N-(2,3-dimethylphenyl)phenylsulfonamido)acetamido)benzoate] | prevented by the addition of PTX | induce ERK1/2 phosphorylation |  |  |  | inhibition at 0.1 µM (Jurkat cells; [6]): 15 ± 2%; inhibition at 10 µM (Jurkat cells; [6]): 20 ± 1%
COC(=O)c1ccccc1NC(=O)CN(c1ccccc1OC)S(=O)(=O)c1ccc(C)cc1 [ABK6, benzoic acid, 2-[[2-[(2-methoxyphenyl)[(4-methylphenyl)sulfonyl]amino]acetyl]amino]-, methyl ester] | prevented by the addition of PTX | induce ERK1/2 phosphorylation | 2 nM | 13 ± 4 nM | 102 ± 7 nM | 
CCC(C(=O)Nc1sc2c(c1C(N)=O)CCCCCC2)c1ccccc1 (centres unmarked) [ABK7, 2-(2-phenylbutanamido)-4,5,6,7,8,9-hexahydrocycloocta[b]thiophene-3-carboxamide] | prevented by the addition of PTX | induce ERK1/2 phosphorylation | 32 nM | 31 ± 14 nM | 317 ± 117 nM | 
CCCCCCC(C)(C)c1ccc([C@@H]2C[C@H](O)CC[C@H]2CCCO)c(O)c1 [CP55,940, reference compound] |  |  |  |  |  | Cell proliferation inhibition (Jurkat cells; 0.1 μM): 7±3%; Cell proliferation inhibition (Jurkat cells; 10 μM): 26±8%
CCCCCCC(C)(C)c1ccc2c(c1)OC(C)(C)[C@@H]1CC=C(CO)C[C@@H]21 [JWH-051] |  |  |  |  |  | Ki (cannabinoid CB1 receptor; 1996): 1.2 nM; Ki (cannabinoid CB2 receptor [5]; 1996): 0.032 nM
CCCC(C)(C)c1ccc2c(c1)OC(C)(C)[C@@H]1CC=C(C)C[C@@H]21 [JWH-133] |  |  |  |  |  | Ki (cannabinoid CB1 receptor; 1999): 677 nM; Ki (cannabinoid CB2 receptor [5]; 1999): 3.4 nM
